Reference: ChEMBL document CHEMBL3120102, “Structure-based design, synthesis and biological evaluation of novel anthra[1,2-d]imidazole-6,11-dione homologues as potential antitumor agents” (2013)

What was measured:
Assay type in all cases: functional
T47D = assay: Cytotoxicity against human T47D cells assessed as growth inhibition after 48 hrs by SRB assay
Outline: (§1)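 NCI 60-cell-line screen, two stages. Five-dose testing at […]. Cellular protein measured by sulforhodamine B colorimetry after 48 h drug exposure. A time-zero control and drug-free plates are used to derive GI50, TGI and LC50 from dose-response curves plotted as log10 concentration per cell line.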

MDA-MB-231 = assay: Cytotoxicity against human MDA-MB-231 cells assessed as growth inhibition after 48 hrs by SRB assay
Outline: (§2)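 NCI 60-cell-line screen, five-dose stage: each cell line exposed for 48 h to five concentrations spanning five log steps; cellular protein measured by sulforhodamine B colorimetry. A time-zero cell control and plates without drug are used to derive GI50, TGI and LC50 from log-concentration dose-response curves.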

MCF7 = assay: Cytotoxicity against human MCF7 cells assessed as growth inhibition after 48 hrs by SRB assay; outline: as §2
DU-145 = assay: Cytotoxicity against human DU145 cells assessed as growth inhibition after 48 hrs by SRB assay
Outline: (§3)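 NCI 60-cell-line five-dose screen at […]. Drug exposure was 48 h, followed by sulforhodamine B protein staining. GI50, TGI and LC50 were calculated against a time-zero control and untreated plates, with dose–response curves plotted from log10 concentration.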

TK-10 = assay: Cytotoxicity against human TK10 cells assessed as growth inhibition after 48 hrs by SRB assay; outline: as §1
SN12C = assay: Cytotoxicity against human SN12C cells assessed as growth inhibition after 48 hrs by SRB assay; outline: as §1
RXF 393 = assay: Cytotoxicity against human RXF393 cells assessed as growth inhibition after 48 hrs by SRB assay; outline: as §2
SK-OV-3 = assay: Cytotoxicity against human SKOV3 cells assessed as growth inhibition after 48 hrs by SRB assay; outline: as §2
[1] = (§4) Cytotoxicity against human NCI-ADR-RES cells assessed as growth inhibition after 48 hrs by SRB assay; outline: as §2
NCI/ADR-RES = assay: as §4; outline: as §2
[2] = (§5) Cytotoxicity against human OVCAR5 cells assessed as growth inhibition after 48 hrs by SRB assay; conditions: OVCAR-5, 48 h; outline: as §2
OVCAR-5 = assay: as §5; outline: as §2
SK-MEL-2 = assay: Cytotoxicity against human SK-MEL-2 cells assessed as growth inhibition after 48 hrs by SRB assay; outline: as §2
MDA-MB-435 = assay: Cytotoxicity against human MDA-MB-435 cells assessed as growth inhibition after 48 hrs by SRB assay; outline: as §2
M14 = assay: Cytotoxicity against human M14 cells assessed as growth inhibition after 48 hrs by SRB assay; outline: as §3
U-251 = assay: Cytotoxicity against human U251 cells assessed as growth inhibition after 48 hrs by SRB assay; outline: as §1
SNB-75 = assay: Cytotoxicity against human SNB75 cells assessed as growth inhibition after 48 hrs by SRB assay; outline: as §1
SW-620 = assay: Cytotoxicity against human SW620 cells assessed as growth inhibition after 48 hrs by SRB assay; outline: as §1
KM12 = assay: Cytotoxicity against human KM12 cells assessed as growth inhibition after 48 hrs by SRB assay; outline: as §3
NCI-H522 = assay: Cytotoxicity against human NCI-H522 cells assessed as growth inhibition after 48 hrs by SRB assay; outline: as §2
NCI-H460 = assay: Cytotoxicity against human NCI-H460 cells assessed as growth inhibition after 48 hrs by SRB assay; outline: as §2
HOP-62 = assay: Cytotoxicity against human HOP62 cells assessed as growth inhibition after 48 hrs by SRB assay; outline: as §3
A549 = assay: Cytotoxicity against human A549 cells assessed as growth inhibition after 48 hrs by SRB assay; outline: as §3
RPMI-8226 = assay: Cytotoxicity against human RPMI8226 cells assessed as growth inhibition after 48 hrs by SRB assay; outline: as §2
MOLT-4 = assay: Cytotoxicity against human MOLT4 cells assessed as growth inhibition after 48 hrs by SRB assay; outline: as §2
K562 = assay: Cytotoxicity against human K562 cells assessed as growth inhibition after 48 hrs by SRB assay; outline: as §3
CCRF-CEM = assay: Cytotoxicity against human CCRF-CEM cells assessed as growth inhibition after 48 hrs by SRB assay; outline: as §3
CAKI-1 = assay: Cytotoxicity against human CAKI-1 cells assessed as cell growth at 10 uM after 48 hrs by SRB assay; conditions: CAKI-1, 48 h, read-out: Activity

Compound: CCCSc1nc2ccc3c(c2[nH]1)C(=O)c1ccccc1C3=O
- GI50 (T47D): 2.66 µM
- LC50 (T47D): > 100 µM
- TGI (T47D): > 100 µM
- growth inhibition (GI) (T47D): Dose-dependent effect
- growth inhibition (GI) (MDA-MB-231): Dose-dependent effect
- GI50 (MDA-MB-231; MDA-MB-231, 48 h): 5.14 µM
- LC50 (MDA-MB-231; MDA-MB-231, 48 h): > 100 µM
- TGI (MDA-MB-231; MDA-MB-231, 48 h): > 100 µM
- growth inhibition (GI) (MCF7): Dose-dependent effect
- GI50 (MCF7; MCF7, 48 h): 57 µM
- LC50 (concentration killing 50% of cells) (MCF7; MCF7, 48 h): > 100 µM
- TGI (MCF7; MCF7, 48 h): > 100 µM
- growth inhibition (GI) (DU-145): Dose-dependent effect
- GI50 (DU-145; DU-145, 48 h): > 100 µM
- TGI (DU-145; DU-145, 48 h): > 100 µM
- CC50 (DU-145; DU-145, 48 h, read-out: LC50 (the source's name)): > 100 µM
- growth inhibition (GI) (TK-10): Dose-dependent effect
- GI50 (TK-10; TK-10, 48 h): 3.25 µM
- LC50 (TK-10; TK-10, 48 h): > 100 µM
- TGI (TK-10; TK-10, 48 h): 21.6 µM
- GI50 (SN12C): 14 µM
- TGI (SN12C): > 100 µM
- growth inhibition (GI) (SN12C): Dose-dependent effect
- CC50 (SN12C; read-out: LC50 (the source's name)): > 100 µM
- growth inhibition (GI) (RXF 393): Dose-dependent effect
- GI50 (RXF 393; RXF 393, 48 h): 2.65 µM
- TGI (RXF 393; RXF 393, 48 h): 8.1 µM
- CC50 (RXF 393; RXF 393, 48 h, read-out: LC50 (the source's name)): > 100 µM
- growth inhibition (GI) (SK-OV-3): Dose-dependent effect
- GI50 (SK-OV-3; SK-OV-3, 48 h): 3.22 µM
- LC50 (concentration killing 50% of cells present at time zero) (SK-OV-3; SK-OV-3, 48 h): > 100 µM
- TGI (SK-OV-3; SK-OV-3, 48 h): 20.5 µM
- GI50 [1]: 2.37 µM
- LC50 (concentration causing 50% net cell kill) [1]: > 100 µM
- TGI [1]: > 100 µM
- growth inhibition (GI) (NCI/ADR-RES): Dose-dependent effect
- GI50 [2]: 58.1 µM
- LC50 [2]: > 100 µM
- TGI [2]: > 100 µM
- growth inhibition (GI) (OVCAR-5): Dose-dependent effect
- growth inhibition (GI) (SK-MEL-2): Dose-dependent effect
- GI50 (SK-MEL-2; SK-MEL-2, 48 h): 15.9 µM
- LC50 (50% lethal concentration) (SK-MEL-2; SK-MEL-2, 48 h): > 100 µM
- TGI (SK-MEL-2; SK-MEL-2, 48 h): > 100 µM
- growth inhibition (GI) (MDA-MB-435): Dose-dependent effect
- GI50 (MDA-MB-435; MDA-MB-435, 48 h): > 100 µM
- LC50 (MDA-MB-435; MDA-MB-435, 48 h): > 100 µM
- TGI (MDA-MB-435; MDA-MB-435, 48 h): > 100 µM
- growth inhibition (GI) (M14): Dose-dependent effect
- GI50 (M14; M14, 48 h): > 100 µM
- LC50 (M14; M14, 48 h): > 100 µM
- TGI (M14; M14, 48 h): > 100 µM
- growth inhibition (GI) (U-251): Dose-dependent effect
- GI50 (U-251; U-251, 48 h): 7.05 µM
- TGI (U-251; U-251, 48 h): > 100 µM
- CC50 (U-251; U-251, 48 h, read-out: LC50 (the source's name)): > 100 µM
- growth inhibition (GI) (SNB-75): Dose-dependent effect
- GI50 (SNB-75; SNB-75, 48 h): 2.64 µM
- LC50 (SNB-75; SNB-75, 48 h): 98.1 µM
- TGI (SNB-75; SNB-75, 48 h): 6.43 µM
- growth inhibition (GI) (SW-620): Dose-dependent effect
- GI50 (SW-620; SW-620, 48 h): > 100 µM
- LC50 (SW-620; SW-620, 48 h): > 100 µM
- TGI (SW-620; SW-620, 48 h): > 100 µM
- growth inhibition (GI) (KM12): Dose-dependent effect
- GI50 (KM12; KM12, 48 h): > 100 µM
- TGI (KM12; KM12, 48 h): > 100 µM
- CC50 (KM12; KM12, 48 h, read-out: LC50 (the source's name)): > 100 µM
- growth inhibition (GI) (NCI-H522): Dose-dependent effect
- GI50 (NCI-H522; NCI-H522, 48 h): 11.6 µM
- TGI (NCI-H522; NCI-H522, 48 h): > 100 µM
- CC50 (NCI-H522; NCI-H522, 48 h, read-out: LC50 (the source's name)): > 100 µM
- growth inhibition (GI) (NCI-H460): Dose-dependent effect
- GI50 (NCI-H460; NCI-H460, 48 h): 44.7 µM
- LC50 (NCI-H460; NCI-H460, 48 h): > 100 µM
- TGI (NCI-H460; NCI-H460, 48 h): > 100 µM
- growth inhibition (GI) (HOP-62): Dose-dependent effect
- GI50 (HOP-62; HOP-62, 48 h): 1.94 µM
- LC50 (concentration killing 50% of cells relative to time zero) (HOP-62; HOP-62, 48 h): 9.36 µM
- TGI (HOP-62; HOP-62, 48 h): 4.27 µM
- growth inhibition (GI) (A549): Dose-dependent effect
- GI50 (A549; A549, 48 h): 6.37 µM
- LC50 (concentration killing 50% of cells) (A549; A549, 48 h): > 100 µM
- TGI (A549; A549, 48 h): > 100 µM
- growth inhibition (GI) (RPMI-8226): Dose-dependent effect
- GI50 (RPMI-8226; RPMI-8226, 48 h): > 100 µM
- LC50 (concentration causing 50% net cell kill) (RPMI-8226; RPMI-8226, 48 h): > 100 µM
- TGI (RPMI-8226; RPMI-8226, 48 h): > 100 µM
- growth inhibition (GI) (MOLT-4): Dose-dependent effect
- GI50 (MOLT-4; MOLT-4, 48 h): > 100 µM
- LC50 (50% lethal concentration) (MOLT-4; MOLT-4, 48 h): > 100 µM
- TGI (MOLT-4; MOLT-4, 48 h): > 100 µM
- growth inhibition (GI) (K562): Dose-dependent effect
- GI50 (K562; K562, 48 h): 36.4 µM
- TGI (K562; K562, 48 h): > 100 µM
- CC50 (K562; K562, 48 h, read-out: LC50 (the source's name)): > 100 µM
- GI50 (CCRF-CEM): > 100 µM
- LC50 (CCRF-CEM): > 100 µM
- TGI (CCRF-CEM): > 100 µM
- growth inhibition (GI) (CCRF-CEM): Dose-dependent effect
- growth at 10 µM (CAKI-1): 45.5%
